Experiments:
HT-29 [1] = experiment: Cytotoxicity against human HT-29 cells assessed as cell viability at 200 uM after 48 hrs under normoxic conditions by MTT assay (reference value: 100%); type: functional; settings: for viability at 200 µM: Homo sapiens, HT-29, 48 h, read-out: Activity
Summary of the method: (§1)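 Cells cultured in high-glucose DMEM with 20% FBS at 37 °C and 5% CO2, seeded at 1x10^4/well, then dosed 24 h later (0–200 μM) for 48 h. Hypoxia: 1% O2, 5% CO2, balance N2 in a hypoxic workstation; normoxia: 20% O2 in air, 5% CO2. MTT (1 mg/ml) for 30 min at 37 °C, formazan dissolved in DMSO, A550. Untreated control set to 100%; quadruplicates, ≥3 cell batches, mean ± S.E.M.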

HT-29 [2] = experiment: Cytotoxicity against human HT-29 cells assessed as cell viability at 100 uM after 48 hrs under normoxic conditions by MTT assay (reference value: 100%); type: functional; settings: for viability at 100 µM: Homo sapiens, HT-29, 48 h, read-out: Activity; summary of the method: as §1
HT-29 [3] = experiment: Cytotoxicity against human HT-29 cells assessed as cell viability at 100 uM after 48 hrs under hypoxic conditions by MTT assay (reference value: 100%); type: functional; settings: for viability at 100 µM: Homo sapiens, HT-29, 48 h, read-out: Activity; summary of the method: as §1
HT-29 [4] = experiment: Cytotoxicity against human HT-29 cells assessed as cell viability at 30 uM after 48 hrs under hypoxic conditions by MTT assay (reference value: 100%); type: functional; settings: for viability at 30 µM: Homo sapiens, HT-29, 48 h, read-out: Activity; summary of the method: as §1
HT-29 [5] = experiment: Cytotoxicity against human HT-29 cells assessed as cell viability at 200 uM after 48 hrs under hypoxic conditions by MTT assay (reference value: 100%); type: functional; settings: for viability at 200 µM: Homo sapiens, HT-29, 48 h, read-out: Activity; summary of the method: as §1
HT-29 [6] = experiment: Cytotoxicity against human HT-29 cells assessed as cell viability at 30 uM after 48 hrs under normoxic conditions by MTT assay (reference value: 100%); type: functional; settings: for viability at 30 µM: Homo sapiens, HT-29, 48 h, read-out: Activity; summary of the method: as §1
Carbonic anhydrase 9 = Carbonic anhydrase 9 (Homo sapiens, UniProt Q16790); experiment: Inhibition of carbonic anhydrase 9 (unknown origin) preincubated for 15 mins by stopped flow CO2 hydration assay
Carbonic anhydrase 12 = Carbonic anhydrase 12 (Homo sapiens, UniProt O43570)
PC-3 [7] = experiment: Cytotoxicity against human PC3 cells assessed as cell viability at 30 uM after 48 hrs under normoxic conditions by MTT assay (reference value: 100%); type: functional; settings: PC-3, 48 h, read-out: Activity; summary of the method: as §1
HT-29 [8] = experiment: Cytotoxicity against human HT-29 cells assessed as reduction in cell viability after 48 hrs under hypoxic conditions by MTT assay; type: functional, cell-based; summary of the method: as §1
PC-3 [9] = experiment: Cytotoxicity against human PC3 cells assessed as cell viability at 200 uM after 48 hrs under normoxic conditions by MTT assay (reference value: 100%); type: functional; settings: PC-3, 48 h, read-out: Activity; summary of the method: as §1
MDA-MB-231 [10] = experiment: Cytotoxicity against human MDA-MB-231 cells assessed as cell viability at 200 uM after 48 hrs under normoxic conditions by MTT assay (reference value: 100%); type: functional; settings: MDA-MB-231, 48 h, read-out: Activity; summary of the method: as §1
MDA-MB-231 [11] = experiment: Cytotoxicity against human MDA-MB-231 cells assessed as reduction in cell viability after 48 hrs under hypoxic conditions by MTT assay; type: functional, cell-based; summary of the method: as §1
HT-29 [12] = experiment: Cytotoxicity against human HT-29 cells assessed as reduction in cell viability after 48 hrs under normoxic conditions by MTT assay; type: functional, cell-based; summary of the method: as §1
MDA-MB-231 [13] = experiment: Cytotoxicity against human MDA-MB-231 cells assessed as cell viability at 100 uM after 48 hrs under hypoxic conditions by MTT assay (reference value: 100%); type: functional; settings: MDA-MB-231, 48 h, read-out: Activity; summary of the method: as §1
MDA-MB-231 [14] = experiment: Cytotoxicity against human MDA-MB-231 cells assessed as reduction in cell viability after 48 hrs under normoxic conditions by MTT assay; type: functional, cell-based; summary of the method: as §1
PC-3 [15] = experiment: Cytotoxicity against human PC3 cells assessed as cell viability at 100 uM after 48 hrs under hypoxic conditions by MTT assay (reference value: 100%); type: functional; settings: PC-3, 48 h, read-out: Activity; summary of the method: as §1
PC-3 [16] = experiment: Cytotoxicity against human PC3 cells assessed as cell viability at 100 uM after 48 hrs under normoxic conditions by MTT assay (reference value: 100%); type: functional; settings: PC-3, 48 h, read-out: Activity; summary of the method: as §1
MDA-MB-231 [17] = experiment: Cytotoxicity against human MDA-MB-231 cells assessed as cell viability at 30 uM after 48 hrs under hypoxic conditions by MTT assay (reference value: 100%); type: functional; settings: MDA-MB-231, 48 h, read-out: Activity; summary of the method: as §1
PC-3 [18] = experiment: Cytotoxicity against human PC3 cells assessed as cell viability at 30 uM after 48 hrs under hypoxic conditions by MTT assay (reference value: 100%); type: functional; settings: PC-3, 48 h, read-out: Activity; summary of the method: as §1
PC-3 [19] = experiment: Cytotoxicity against human PC3 cells assessed as reduction in cell viability after 48 hrs under normoxic conditions by MTT assay; type: functional, cell-based; summary of the method: as §1
MDA-MB-231 [20] = experiment: Cytotoxicity against human MDA-MB-231 cells assessed as cell viability at 30 uM after 48 hrs under normoxic conditions by MTT assay (reference value: 100%); type: functional; settings: MDA-MB-231, 48 h, read-out: Activity; summary of the method: as §1
MDA-MB-231 [21] = experiment: Cytotoxicity against human MDA-MB-231 cells assessed as cell viability at 100 uM after 48 hrs under normoxic conditions by MTT assay (reference value: 100%); type: functional; settings: MDA-MB-231, 48 h, read-out: Activity; summary of the method: as §1
MDA-MB-231 [22] = experiment: Cytotoxicity against human MDA-MB-231 cells assessed as cell viability at 200 uM after 48 hrs under hypoxic conditions by MTT assay (reference value: 100%); type: functional; settings: MDA-MB-231, 48 h, read-out: Activity; summary of the method: as §1
PC-3 [23] = experiment: Cytotoxicity against human PC3 cells assessed as reduction in cell viability after 48 hrs under hypoxic conditions by MTT assay; type: functional, cell-based; summary of the method: as §1
PC-3 [24] = experiment: Cytotoxicity against human PC3 cells assessed as cell viability at 200 uM after 48 hrs under hypoxic conditions by MTT assay (reference value: 100%); type: functional; settings: PC-3, 48 h, read-out: Activity; summary of the method: as §1

Chain of Carbonic anhydrase 12 (O43570 whole entry): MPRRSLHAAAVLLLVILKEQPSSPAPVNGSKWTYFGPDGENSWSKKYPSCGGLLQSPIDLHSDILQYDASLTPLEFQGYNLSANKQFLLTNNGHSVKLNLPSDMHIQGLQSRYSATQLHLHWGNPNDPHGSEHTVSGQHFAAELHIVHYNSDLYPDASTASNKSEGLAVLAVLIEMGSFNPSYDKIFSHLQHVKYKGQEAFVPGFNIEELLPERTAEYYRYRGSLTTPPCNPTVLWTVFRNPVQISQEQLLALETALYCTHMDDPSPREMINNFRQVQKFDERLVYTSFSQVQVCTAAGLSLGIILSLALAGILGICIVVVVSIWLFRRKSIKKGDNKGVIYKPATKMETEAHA

Work on `CC(=O)Nc1nnc(S(N)(=O)=O)s1` [ACETAZOLAMIDE] yielded an Activity (HT-29 [1]) of 96.9%, an Activity (HT-29 [2]) of 100.7% and an Activity (HT-29 [3]) of 101.7%. It also gave an Activity (HT-29 [4]) of 107.6%, an Activity (HT-29 [5]) of 90.9% and an Activity (HT-29 [6]) of 96.9%.

In the case of `NS(=O)(=O)c1cc(NC(=O)Nc2ccc(F)cc2)c(O)c([N+](=O)[O-])c1`, the Ki (Carbonic anhydrase 9) is reported as 340 nM, the Ki (Carbonic anhydrase 12) is reported as 500 nM and the viability at 30 µM (PC-3 [7]) is reported as 86.9%. For the same compound, the Activity (HT-29 [8]) was “Dose-dependent effect”, the IC50 (HT-29 [8]; HT-29, 48 h) was > 200000 nM and the viability at 200 µM (PC-3 [9]) was 56.2%. The viability at 200 µM (HT-29 [1]) was 107%, the viability at 200 µM (MDA-MB-231 [10]) was 90.3% and the Activity (MDA-MB-231 [11]) was “Dose-dependent effect”. The IC50 (MDA-MB-231 [11]; MDA-MB-231, 48 h) was > 200000 nM, the Activity (HT-29 [12]) was “Dose-dependent effect” and the IC50 (HT-29 [12]; HT-29, 48 h) was > 200000 nM. It also gave a viability at 100 µM (MDA-MB-231 [13]) of 68.4%, a viability at 100 µM (HT-29 [2]) of 112% and a viability at 100 µM (HT-29 [3]) of 88.2%. The Activity (MDA-MB-231 [14]) was “Dose-dependent effect”, the IC50 (MDA-MB-231 [14]; MDA-MB-231, 48 h) was > 200000 nM and the viability at 100 µM (PC-3 [15]) was 61.3%. For the same compound, the viability at 100 µM (PC-3 [16]) was 71.7%, the viability at 30 µM (MDA-MB-231 [17]) was 84.8% and the viability at 30 µM (PC-3 [18]) was 83%. The Activity (PC-3 [19]) was “Dose-dependent effect”, the IC50 (PC-3 [19]; PC-3, 48 h) was > 200000 nM and the viability at 30 µM (MDA-MB-231 [20]) was 100%. The viability at 100 µM (MDA-MB-231 [21]) was 92.8%, the viability at 30 µM (HT-29 [4]) was 90.8% and the viability at 200 µM (MDA-MB-231 [22]) was 61.7%. The viability at 200 µM (HT-29 [5]) was 79.3%, the Activity (PC-3 [23]) was “Dose-dependent effect” and the IC50 (PC-3 [23]; PC-3, 48 h) was 134000 nM. The viability at 200 µM (PC-3 [24]) was 23.5% and the viability at 30 µM (HT-29 [6]) was 110%.

`NS(=O)(=O)c1ccc(O)c([N+](=O)[O-])c1` gave a Ki (Carbonic anhydrase 9) of 120 nM and a Ki (Carbonic anhydrase 12) of 160 nM.

`Cc1cc(C)cc(NC(=O)Nc2cc(S(N)(=O)=O)cc([N+](=O)[O-])c2O)c1` was tested, and the Ki (Carbonic anhydrase 9) was 530 nM and the Ki (Carbonic anhydrase 12) was 620 nM.

`COc1cccc(NC(=O)Nc2cc(S(N)(=O)=O)cc([N+](=O)[O-])c2O)c1` gave a Ki (Carbonic anhydrase 9) of 460 nM and a Ki (Carbonic anhydrase 12) of 530 nM.

In the case of `NS(=O)(=O)c1cc([N+](=O)[O-])c(OC(=O)c2ccccc2)c([N+](=O)[O-])c1`, the Ki (Carbonic anhydrase 9) is reported as 90 nM and the Ki (Carbonic anhydrase 12) is reported as 70 nM.

Work on `NS(=O)(=O)c1cc(NC(=O)N[C@@H]2C(O)O[C@@H](CO)[C@H](O)[C@H]2O)c(O)c([N+](=O)[O-])c1` (some centres not stated) yielded a Ki (Carbonic anhydrase 9) of 170 nM and a Ki (Carbonic anhydrase 12) of 160 nM.

For `NS(=O)(=O)c1cc(O)c(O)c([N+](=O)[O-])c1`, the Ki (Carbonic anhydrase 9) was 240 nM and the Ki (Carbonic anhydrase 12) was 90 nM.

Work on `Cc1cc(NC(=O)Nc2cc(S(N)(=O)=O)cc([N+](=O)[O-])c2O)ccc1F` yielded a Ki (Carbonic anhydrase 9) of 370 nM and a Ki (Carbonic anhydrase 12) of 880 nM.

Compound `NS(=O)(=O)c1cc(NC(=O)c2ccccc2)c(OC(=O)c2ccccc2)c([N+](=O)[O-])c1` has a Ki (Carbonic anhydrase 9) of 130 nM and a Ki (Carbonic anhydrase 12) of 300 nM.

Work on `NS(=O)(=O)c1ccc(NC(=O)Nc2ccc(F)cc2)cc1` [SLC-0111] yielded a viability at 30 µM (PC-3 [7]) of 109%, a viability at 200 µM (PC-3 [9]) of 83.1% and a viability at 200 µM (HT-29 [1]) of 35.6%. For the same compound, the viability at 200 µM (MDA-MB-231 [10]) was 56.9%, the viability at 100 µM (MDA-MB-231 [13]) was 107% and the viability at 100 µM (HT-29 [2]) was 50.3%. The viability at 100 µM (HT-29 [3]) was 71.5%, the viability at 100 µM (PC-3 [15]) was 106% and the viability at 100 µM (PC-3 [16]) was 109%. The viability at 30 µM (MDA-MB-231 [17]) was 103%, the viability at 30 µM (PC-3 [18]) was 90.8% and the viability at 30 µM (MDA-MB-231 [20]) was 83.4%. The viability at 100 µM (MDA-MB-231 [21]) was 86.6%, the viability at 30 µM (HT-29 [4]) was 85.3% and the viability at 200 µM (MDA-MB-231 [22]) was 103%. The viability at 200 µM (HT-29 [5]) was 56.4%, the viability at 200 µM (PC-3 [24]) was 95.8% and the viability at 30 µM (HT-29 [6]) was 62.4%.

From ChEMBL document CHEMBL4261658, “4-Hydroxy-3-nitro-5-ureido-benzenesulfonamides Selectively Target the Tumor-Associated Carbonic Anhydrase Isoforms IX and XII Showing Hypoxia-Enhanced Antiproliferative Profiles” (J Med Chem, 2018)
